Results taken from ChEMBL document CHEMBL5154815, “A Series of Substituted Bis-Aminotriazines Are Activators of the Natriuretic Peptide Receptor C” (J Med Chem, 2022).
pEC50, pIC50, pKd: −log10 of the molar value. The source made the active and inactive calls. The calls are words filed in the database; no cut-off is given here.

Key:
[1] = Stability in Sprague-Dawley rat hepatocytes assessed as clearance per […] at 1 uM after 20 mins by LC-MS/MS analysis; assay type: ADME, cell-based, Hepatocyte
[2] = biological target: T1, Atrial natriuretic peptide receptor 3 (Homo sapiens) (UniProt P17342); test: Displacement of Flu-P19 probe from human NPR-C (27 to 541 residues) at 300 uM by fluorescence polarization analysis relative to control
T1 sequence (whole entry): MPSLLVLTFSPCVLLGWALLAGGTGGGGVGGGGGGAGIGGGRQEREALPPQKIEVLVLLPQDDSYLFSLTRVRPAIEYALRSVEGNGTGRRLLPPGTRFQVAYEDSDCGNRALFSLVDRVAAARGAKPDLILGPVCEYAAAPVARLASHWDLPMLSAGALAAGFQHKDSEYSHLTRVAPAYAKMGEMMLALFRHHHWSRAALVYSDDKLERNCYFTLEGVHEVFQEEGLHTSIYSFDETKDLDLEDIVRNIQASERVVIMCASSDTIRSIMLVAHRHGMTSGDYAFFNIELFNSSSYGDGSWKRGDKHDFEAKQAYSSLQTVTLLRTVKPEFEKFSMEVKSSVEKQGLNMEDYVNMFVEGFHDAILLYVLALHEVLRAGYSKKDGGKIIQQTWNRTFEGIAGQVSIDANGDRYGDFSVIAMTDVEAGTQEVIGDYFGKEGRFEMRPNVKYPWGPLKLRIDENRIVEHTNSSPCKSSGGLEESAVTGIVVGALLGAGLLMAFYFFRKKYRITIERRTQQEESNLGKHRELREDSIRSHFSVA
Summary of the method: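 Competition fluorescence polarization with NPR-C protein 20 nM and Flu-P19 probe 150 pM (final) in PBS-P with 1% DMSO final; samples were prepared on ice. Primary screen at 300 μM ligand. Read at 485 nm excitation / 520 nm emission. Signal normalized to buffer+probe and protein+probe controls; background blanked with buffer-only PBS-P/1% DMSO.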

[3] = biological target: T2, Atrial natriuretic peptide receptor 3 (Rattus norvegicus, UniProt P41740); test: Agonist activity at NPRC in rat small mesenteric arteries assessed as vasorelaxation by Organ bath assay; assay type: tissue-based, Artery
T2 sequence (P41740 whole entry): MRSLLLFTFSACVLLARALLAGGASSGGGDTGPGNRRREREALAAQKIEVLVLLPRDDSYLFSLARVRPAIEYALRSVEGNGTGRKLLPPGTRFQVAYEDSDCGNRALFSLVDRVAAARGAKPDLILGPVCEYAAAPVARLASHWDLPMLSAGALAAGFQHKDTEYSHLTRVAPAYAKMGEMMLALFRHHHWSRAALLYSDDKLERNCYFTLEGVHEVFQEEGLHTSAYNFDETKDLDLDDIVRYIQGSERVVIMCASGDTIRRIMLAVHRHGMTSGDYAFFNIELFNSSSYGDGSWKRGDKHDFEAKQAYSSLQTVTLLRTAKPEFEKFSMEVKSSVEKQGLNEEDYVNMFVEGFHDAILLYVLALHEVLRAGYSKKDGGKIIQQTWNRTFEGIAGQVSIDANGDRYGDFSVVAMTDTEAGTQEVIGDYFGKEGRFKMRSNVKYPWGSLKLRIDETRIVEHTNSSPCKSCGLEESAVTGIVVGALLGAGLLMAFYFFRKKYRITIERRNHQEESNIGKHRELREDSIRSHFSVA

[4] = biological target: T3, Atrial natriuretic peptide receptor 3 (Mus musculus, UniProt P70180); test: Agonist activity at NPRC in wild type mouse mesenteric arteries assessed as vasorelaxation by Organ bath assay; assay type: tissue-based, Artery
T3 sequence (P70180 whole entry): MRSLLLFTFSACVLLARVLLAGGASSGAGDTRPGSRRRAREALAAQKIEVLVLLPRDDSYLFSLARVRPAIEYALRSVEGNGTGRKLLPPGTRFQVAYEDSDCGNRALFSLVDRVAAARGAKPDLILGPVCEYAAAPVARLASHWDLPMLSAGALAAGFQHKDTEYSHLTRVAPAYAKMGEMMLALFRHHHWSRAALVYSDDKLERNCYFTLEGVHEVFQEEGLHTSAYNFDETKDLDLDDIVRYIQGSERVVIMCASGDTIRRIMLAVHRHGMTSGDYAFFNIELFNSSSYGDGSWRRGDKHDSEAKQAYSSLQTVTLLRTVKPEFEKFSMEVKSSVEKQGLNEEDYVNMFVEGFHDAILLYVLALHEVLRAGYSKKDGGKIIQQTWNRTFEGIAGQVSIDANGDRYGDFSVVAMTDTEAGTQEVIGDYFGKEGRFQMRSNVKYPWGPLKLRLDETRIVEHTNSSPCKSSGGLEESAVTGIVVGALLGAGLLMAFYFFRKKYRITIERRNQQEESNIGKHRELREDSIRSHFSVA

Cytochrome P450 2C9 = Cytochrome P450 2C9 (Homo sapiens, UniProt P11712); test: Inhibition of CYP2C9 in human liver microsomes using diclofenac as substrate preincubated for 10 mins followed by NADPH addition and measured after 10 mins by LC/MS/MS analysis
[5] = Stability of compound in pooled human plasma assessed as half life measured upto 120 mins by LC/MS/MS analysis; settings: 2 h
Cytochrome P450 2C19 = Cytochrome P450 2C19 (Homo sapiens, UniProt P33261); test: Inhibition of CYP2C19 in human liver microsomes using S-mephenytoin as substrate preincubated for 10 mins followed by NADPH addition and measured after 20 mins by LC/MS/MS analysis
Cytochrome P450 3A4 [6] = biological target: T4, Cytochrome P450 3A4 (Homo sapiens, UniProt P08684); test: Inhibition of CYP3A4 in human liver microsomes using midazolam as a substrate preincubated for 10 mins followed by NADPH addition and measured after 20 mins by LC/MS/MS analysis
Cytochrome P450 3A4 [7] = biological target: T4, Cytochrome P450 3A4; test: Inhibition of CYP3A4 in human liver microsomes using testosterone as a substrate preincubated for 10 mins followed by NADPH addition and measured after 10 mins by LC/MS/MS analysis
[8] = Initial plasma concentration in fasted C57BL/6 mouse at 3 mg/kg, iv by LC-MS/MS analysis
[9] = Volume of distribution at steady state in fasted C57BL/6 mouse at 3 mg/kg, iv by LC-MS/MS analysis; assay type: ADME, organism-based; settings: in vivo, read-out: Vdss
[10] = Mean residence time (0 to infinity) in fasted C57BL/6 mouse at 3 mg/kg, iv by LC-MS/MS analysis; settings: in vivo
[11] = AUC (0 to infinity) in fasted C57BL/6 mouse at 10 mg/kg, po by LC-MS/MS analysis; assay type: ADME, organism-based; set-up: time infinity, dose 10 mg/kg, route po; settings: in vivo
[12] = biological target: T5, Atrial natriuretic peptide receptor 3 (Homo sapiens, UniProt P17342); test: Binding affinity to CM5 sensor chip immobilized human NPR-C (27 to 541 residues) assessed as dissociation constant by surface plasmon resonance analysis
T5 sequence (P17342 whole entry): T1 sequence (whole entry)

[13] = biological target: T6, Atrial natriuretic peptide receptor 3 (Rattus norvegicus) (UniProt P41740); test: Agonist activity at NPRC in rat aorta assessed as inhibition of cANF4-23 induced vasorelaxation in presence of M372049 by Organ bath assay; assay type: tissue-based; settings: filed as agonist
T6 sequence (whole entry): T2 sequence (P41740 whole entry)

[14] = biological target: T1, Atrial natriuretic peptide receptor 3 (Homo sapiens); test: Agonist activity at NPRC in human Hela cells assessed as decrease in forskolin-induced cAMP level at 100 uM relative to control; assay type: cell-based; set-up: scale not given: the % may be the effect or the level left
in vivo = settings: C57BL/6, mouse, po, 10 mg/kg

T4 sequence (P08684 whole entry): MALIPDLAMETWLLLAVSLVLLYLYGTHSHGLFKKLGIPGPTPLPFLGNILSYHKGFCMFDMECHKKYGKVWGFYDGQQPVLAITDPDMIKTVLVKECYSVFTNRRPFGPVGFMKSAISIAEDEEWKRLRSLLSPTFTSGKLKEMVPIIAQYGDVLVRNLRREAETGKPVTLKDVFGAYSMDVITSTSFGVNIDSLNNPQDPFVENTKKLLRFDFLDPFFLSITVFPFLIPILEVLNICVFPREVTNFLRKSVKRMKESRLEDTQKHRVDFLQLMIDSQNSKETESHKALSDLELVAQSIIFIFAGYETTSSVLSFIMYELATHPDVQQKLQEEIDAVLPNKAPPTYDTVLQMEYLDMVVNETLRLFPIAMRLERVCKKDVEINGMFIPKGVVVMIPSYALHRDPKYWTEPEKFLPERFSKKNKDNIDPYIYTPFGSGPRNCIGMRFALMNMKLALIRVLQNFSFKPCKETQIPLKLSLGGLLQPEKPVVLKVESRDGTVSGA
Sequence of Cytochrome P450 2C19 (P33261 whole entry): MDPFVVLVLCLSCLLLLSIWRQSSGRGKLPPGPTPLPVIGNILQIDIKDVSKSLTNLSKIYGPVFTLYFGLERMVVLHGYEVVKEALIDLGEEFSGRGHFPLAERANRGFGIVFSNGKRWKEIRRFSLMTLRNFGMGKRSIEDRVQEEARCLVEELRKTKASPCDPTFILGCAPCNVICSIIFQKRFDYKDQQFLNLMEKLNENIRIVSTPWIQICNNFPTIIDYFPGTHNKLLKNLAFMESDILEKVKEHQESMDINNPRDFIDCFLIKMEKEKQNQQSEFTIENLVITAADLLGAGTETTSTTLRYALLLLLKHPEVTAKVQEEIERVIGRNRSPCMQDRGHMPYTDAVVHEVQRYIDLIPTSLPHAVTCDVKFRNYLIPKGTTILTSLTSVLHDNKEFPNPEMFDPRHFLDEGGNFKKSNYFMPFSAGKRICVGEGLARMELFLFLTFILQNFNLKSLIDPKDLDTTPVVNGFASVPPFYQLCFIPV
Sequence of Cytochrome P450 2C9 (P11712 whole entry): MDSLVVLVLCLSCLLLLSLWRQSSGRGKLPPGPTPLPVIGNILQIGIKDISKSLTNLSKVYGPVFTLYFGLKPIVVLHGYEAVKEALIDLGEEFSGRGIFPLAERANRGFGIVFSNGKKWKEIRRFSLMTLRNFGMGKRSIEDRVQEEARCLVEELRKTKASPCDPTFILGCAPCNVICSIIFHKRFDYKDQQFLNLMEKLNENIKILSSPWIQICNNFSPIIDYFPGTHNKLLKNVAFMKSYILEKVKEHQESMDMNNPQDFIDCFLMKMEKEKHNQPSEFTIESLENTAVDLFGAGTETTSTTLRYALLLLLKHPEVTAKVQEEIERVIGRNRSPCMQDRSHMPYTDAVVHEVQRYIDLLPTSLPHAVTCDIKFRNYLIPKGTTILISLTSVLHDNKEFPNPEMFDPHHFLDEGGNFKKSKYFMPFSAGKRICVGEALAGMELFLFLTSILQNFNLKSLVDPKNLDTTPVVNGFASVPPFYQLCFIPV

CC(=O)Nc1ccc(Nc2ncnc(NCCC(=O)OC(C)(C)C)n2)cc1
CLH [1]: 11.8 µL/min | Activity [2]: < 17% | pEC50 [3]: 6.07 | pEC50 [4]: 5.80 | pIC50 (Cytochrome P450 2C9): < 4.30 | t1/2 [5]: > 120 min | pIC50 (Cytochrome P450 2C19): < 4.30 | pIC50 (Cytochrome P450 3A4 [6]): < 4.30 | pIC50 (Cytochrome P450 3A4 [7]): < 4.30 | C0 [8]: 2330 ng/mL | Vd [9]: 1.75 L/kg | MRT inf [10]: 15.7 min | AUC(0-inf) [11]: 653 ng·h/mL | pKd [12]: 3.84 | Activity [13]: Active | Activity [14]: 37.7% | Tmax (in vivo): 15 min
